# According to ChEMBL document CHEMBL1221211, “Synthesis enables identification of the cellular target of leucascandrolide A and neopeltolide” (Nat Chem Biol, 2008):
# pIC50: −log10 of the molar value. Active and inactive are the calls of the source. The rule behind the calls is not given here.
# Experiments:
# Saccharomyces cerevisiae [1] = assay: Antifungal activity against Saccharomyces cerevisiae W303-1A in glucose agar media at 0.5 ug after 2 to 3 days by disk diffusion method; settings: read-out: DIZ
# [2] = molecular target: T1, Succinate dehydrogenase [ubiquinone] cytochrome b small subunit, mitochondrial (Saccharomyces cerevisiae) (UniProt P37298); assay: Effect on succinate:ubiquinone oxidoreductase activity of respiratory chain in Saccharomyces cerevisiae W303-1A mitochondria at […]
# T1 sequence (whole entry): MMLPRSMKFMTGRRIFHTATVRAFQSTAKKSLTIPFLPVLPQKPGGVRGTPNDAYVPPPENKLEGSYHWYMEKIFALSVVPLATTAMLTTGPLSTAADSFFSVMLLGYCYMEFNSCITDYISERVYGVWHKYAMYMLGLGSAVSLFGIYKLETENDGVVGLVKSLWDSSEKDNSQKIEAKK
# A549 [3] = assay: Inhibition of cell proliferation in human A549 cells in after 48 hrs; assay type: functional; settings: A549, 48 h
# Saccharomyces cerevisiae [4] = assay: Antifungal activity against Saccharomyces cerevisiae W303-1A in glucose agar media at 1 ug […] by disk diffusion method; assay type: functional; settings: read-out: DIZ
# Summary of the method: (§1)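 W303-1A grown to saturation in YPD at RT, diluted 10-fold, spread onto YPD (2% glucose) or YPGly (3% v/v glycerol) agar; compound in 20 μl water applied to paper discs placed on agar; plates incubated 2–3 days at 30°C; growth-inhibition zone diameter read.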
# Saccharomyces cerevisiae [5] = assay: Antifungal activity against Saccharomyces cerevisiae W303-1A in glycerol agar media at 1 ug […] by disk diffusion method; assay type: functional; settings: read-out: DIZ
# Summary of the method: as §1
# Saccharomyces cerevisiae [6] = assay: Effect on cytochrome c oxidase activity of respiratory chain in Saccharomyces cerevisiae W303-1A mitochondria at […]
# A549 [7] = assay: Inhibition of bc1 complex in human A549 cells assessed as reduction in ATP production; assay type: cell-based
# Summary of the method: (§2)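 A549 cells seeded at 2500 cells/well, left 4 h, then given graded compound with or without 10 mM 2-deoxyglucose for 30 min; duplicate wells; ATP by luciferase luminescence, converted to nmol/cell via ATP standard curve; expressed as % of vehicle; IC50 from ATP decrease.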
# [8] = Inhibition of Saccharomyces cerevisiae Cytochrome b-c1 complex
# HCT-116 [9] = assay: Inhibition of cell proliferation in human HCT116 cells in after 48 hrs; assay type: functional; settings: HCT-116, 48 h
# PC-3 [10] = assay: Inhibition of cell proliferation in human PC3 cells in after 48 hrs; assay type: functional; settings: PC-3, 48 h
# [11] = (§3) Inhibition of bc1 complex in human A549 cells assessed as reduction in ATP production in presence of 10 mM of 2-DG; assay type: cell-based
# Summary of the method: as §2
# Saccharomyces cerevisiae [12] = assay: Effect on NADH dehydrogenase in respiratory chain of Saccharomyces cerevisiae W303-1A mitochondria at […]
# [13] = Inhibition of bovine Cytochrome b-c1 complex; design: species or system Bos taurus
# Summary of the method: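 Bovine heart mitochondrial bc1 complex purified (DEAE wash 150 mM NaCl, 150–400 mM NaCl gradient), diluted to 0.686 mg/ml in 50 mM phosphate pH 7.5, 300 mM NaCl, 0.1 g/l dodecyl maltoside; activity assayed in 40 mM potassium phosphate pH 7.4, 0.5 mM EDTA by monitoring reduction of equine cytochrome c; dose-response.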
# HCT-116 [14] = assay: Induction of cell cycle arrest in human HCT116 assessed as accumulation at G2/M-phase at 100 uM after 24 hrs by FACS analysis; assay type: functional
# Saccharomyces cerevisiae [15] = assay: Inhibition of cellular respiration in Saccharomyces cerevisiae W303-1A assessed as level of cytochrome b at 10 uM in presence of inhibitor; assay type: functional, organism-based
# Saccharomyces cerevisiae [16] = assay: Antifungal activity against Saccharomyces cerevisiae W303-1A in galactose agar media at 50 uM after 24 hrs by spectrophotometry; assay type: functional, organism-based
# Saccharomyces cerevisiae [17] = assay: Antifungal activity against Saccharomyces cerevisiae W303-1A harboring rvs161 deficient mutant gene supersensitive strain in galactose agar media at 50 uM after 24 hrs by spectrophotometry; assay type: functional, organism-based
# Saccharomyces cerevisiae [18] = assay: Antifungal activity against Saccharomyces cerevisiae W303-1A harboring kcs1 deficient mutant gene in galactose agar media at 50 uM after 24 hrs by spectrophotometry; assay type: functional, organism-based
# HCT-116 [19] = assay: Induction of cell cycle arrest in human HCT116 assessed as accumulation at G1-phase at 100 uM after 24 hrs by FACS analysis; assay type: functional
# HCT-116 [20] = assay: Effect on cellular respiration in human HCT116 cells assessed as increase in NADH level at 2.5 uM by fluorescence assay; assay type: functional
# Summary of the method: (§4)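 HCT116 cells seeded at 200 000 per collagen-coated dish, grown 41 h at 37°C, fresh medium 30–60 min; NADH autofluorescence by spinning-disk confocal microscopy (ex 350 ± 25, em 457 ± 25 nm) every 30 s at 37°C, baseline then 4 min after compound; % change from average initial vs post-addition fluorescence.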
# 143B [21] = assay: Inhibition of bc1 complex in human 143B cells assessed as reduction in ATP production in presence of […] of CCCP; assay type: cell-based
# Saccharomyces cerevisiae [22] = assay: Antifungal activity against Saccharomyces cerevisiae W303-1A harboring snf4 deficient mutant gene in galactose agar media at 50 uM after 24 hrs by spectrophotometry; assay type: functional, organism-based
# 143B [23] = assay: Inhibition of bc1 complex in human 143B cells assessed as reduction in oxygen uptake at 25 nM in presence of […] of CCCP; assay type: cell-based
# Summary of the method: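 143B cells (4 × 10^6 per aliquot) in serum-free medium in stirred respirometer chamber at 37°C; O2 consumption by oxygen electrode; compound added dose-wise, then CCCP uncoupler added to test whether respiration returns.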
# HCT-116 [24] = assay: Induction of cell cycle arrest in human HCT116 assessed as accumulation at S-phase at 100 uM after 24 hrs by FACS analysis; assay type: functional; settings: HCT-116, 24 h
# HCT-116 [25] = assay: Effect on cellular respiration in human HCT116 cells assessed as increase in NADH level at 0.5 uM by fluorescence assay; assay type: functional, cell-based
# Summary of the method: as §4
# Saccharomyces cerevisiae [26] = assay: Inhibition of Saccharomyces cerevisiae NADH oxidase at 10 nM
# Saccharomyces cerevisiae [27] = assay: Antifungal activity against Saccharomyces cerevisiae W303-1A harboring snf6 deficient mutant gene in galactose agar media at 50 uM after 24 hrs by spectrophotometry; assay type: functional, organism-based
# Saccharomyces cerevisiae [28] = assay: Antifungal activity against Saccharomyces cerevisiae petite strain in glucose agar media at 0.5 ug […] by disk diffusion method; assay type: functional; settings: read-out: DIZ
# Summary of the method: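 Petite (ρ0) W303-1A made by ethidium bromide (25 μg/ml) treatment in minimal glucose medium, regrown drug-free, identified as white colonies failing to grow on YPGly. Saturated YPD culture diluted 10-fold, spread on glucose agar; compound in 20 μl water on paper discs; 2–3 days at 30°C; zone of inhibition read.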
# Saccharomyces cerevisiae [29] = assay: Antifungal activity against Saccharomyces cerevisiae W303-1A harboring atg11 deficient mutant gene in galactose agar media at 50 uM after 24 hrs by spectrophotometry; assay type: functional, organism-based
# HCT-116 [30] = assay: Induction of cell cycle arrest in human HCT116 assessed as accumulation at S-phase at 10 uM after 24 hrs by FACS analysis; assay type: functional
# M14 = assay: Cytotoxicity against human M14 cells; assay type: functional
# K562 = assay: Cytotoxicity against human K562 cells; assay type: functional
# PC-3 [31] = assay: Cytotoxicity against human PC3 cells; assay type: functional
# HCT-116 [32] = assay: Induction of cell cycle arrest in human HCT116 assessed as accumulation at G1-phase at 10 uM after 24 hrs by FACS analysis; assay type: functional
# 786-0 = assay: Cytotoxicity against human 786-0 cells; assay type: functional
# SK-OV-3 = assay: Cytotoxicity against human SKOV3 cells; assay type: functional
# SK-MEL-5 = assay: Cytotoxicity against human SK-MEL-5 […]; assay type: functional
# SF-268 = assay: Cytotoxicity against human SF268 cells; assay type: functional
# A549 [33] = assay: Cytotoxicity against human A549 cells; assay type: functional
# NCI/ADR-RES = assay: Cytotoxicity against human NCI/ADR-RES cells; assay type: functional
# HCT-116 [34] = assay: Cytotoxicity against human HCT116 cells; assay type: functional
# Malme-3M = assay: Cytotoxicity against human MALME-3M cells; assay type: functional
# DU-145 = assay: Cytotoxicity against human DU145 cells; assay type: functional
# CAKI-1 = assay: Cytotoxicity against human Caki1 cells; assay type: functional
# MCF7 = assay: Cytotoxicity against human MCF7 cells; assay type: functional
# NCI-H226 = assay: Cytotoxicity against human NCI-H226 cells; assay type: functional
# HCT-116 [35] = assay: Induction of cell cycle arrest in human HCT116 assessed as accumulation at G2/M-phase at 10 uM after 24 hrs by FACS analysis; assay type: functional
# OVCAR-8 = assay: Cytotoxicity against human OVCAR8 cells; assay type: functional
# A549 [36] = assay: as §3; assay type: cell-based
# Summary of the method: as §2
structure (smiles),measurement,setting,value
C[C@@H]1C[C@@H]([C@H](O)CC2CC(=O)NC(=O)C2)C(=O)[C@@H](C)C1 [CYCLOHEXIMIDE],zone of inhibition at 0.5 µg/disc,Saccharomyces cerevisiae [1],30 mm
CCC[C@@H]1C[C@H](OC)C[C@H](C)C[C@@H]2C[C@@H](OC(=O)/C=C\CCc3coc(/C=C\CNC(=O)OC)n3)C[C@H](CC(=O)O1)O2 [NEOPELTOLIDE],Activity,[2],inactive
same,GI50,A549 [3],0.5 nM
same,zone of inhibition at 1 µg/disc,Saccharomyces cerevisiae [4],33 mm
same,zone of inhibition at 1 µg/disc,Saccharomyces cerevisiae [5],46 mm
same,Activity,Saccharomyces cerevisiae [6],inactive
same,inhibition,A549 [7],inactive
same,pIC50,[8],9.22
same,GI50,HCT-116 [9],0.5 nM
same,GI50,PC-3 [10],0.3 nM
same,pIC50,[11],8.89
same,Activity,Saccharomyces cerevisiae [12],inactive
same,pIC50,[13],8.70
CCCCC[C@H]1C[C@@H]2CCC[C@@H](C[C@@H](OC)C[C@@H]3C[C@@H](OC(=O)/C=C\CCc4coc(/C=C\CNC(=O)OC)n4)C[C@H](CC(=O)O1)O3)O2,Activity,HCT-116 [14],6%
same,inhibition,Saccharomyces cerevisiae [15],Active
same,Activity,[2],inactive
same,Activity,Saccharomyces cerevisiae [16],Active
same,GI50,A549 [3],0.8 nM
same,Activity,Saccharomyces cerevisiae [17],Active
same,Activity,Saccharomyces cerevisiae [18],Active
same,zone of inhibition at 1 µg/disc,Saccharomyces cerevisiae [4],25 mm
same,Activity,HCT-116 [19],61%
same,zone of inhibition at 1 µg/disc,Saccharomyces cerevisiae [5],36 mm
same,Activity,HCT-116 [20],40%
same,inhibition,143B [21],Dose-dependent effect
same,Activity,Saccharomyces cerevisiae [22],Active
same,inhibition,143B [23],Active
same,inhibition at 100 µM,HCT-116 [24],27%
same,Activity,Saccharomyces cerevisiae [6],inactive
same,Activity,HCT-116 [25],Active
same,inhibition,A549 [7],inactive
same,pIC50,[8],8.74
same,GI50,HCT-116 [9],0.3 nM
same,inhibition,Saccharomyces cerevisiae [26],Active
same,Activity,Saccharomyces cerevisiae [27],Active
same,zone of inhibition at 0.5 µg/disc,Saccharomyces cerevisiae [28],21 mm
same,GI50,PC-3 [10],0.8 nM
same,Activity,Saccharomyces cerevisiae [29],Active
same,pIC50,[11],8.59
same,Activity,Saccharomyces cerevisiae [12],inactive
same,pIC50,[13],8.22
COC(=O)NC/C=C\c1nc(CC/C=C\C(=O)O[C@@H]2C[C@H]3C[C@H](OC)C[C@H]4O[C@@H](CC[C@@H]4C)C[C@H](/C=C/CC(C)C)OC(=O)C[C@@H](C2)O3)co1,Activity,HCT-116 [30],17%
same,GI50,M14,280 nM
same,GI50,K562,280 nM
same,GI50,PC-3 [31],280 nM
same,Activity,HCT-116 [32],71%
same,GI50,786-0,280 nM
same,GI50,SK-OV-3,670 nM
same,GI50,SK-MEL-5,670 nM
same,GI50,SF-268,280 nM
same,GI50,A549 [33],670 nM
same,GI50,NCI/ADR-RES,670 nM
same,GI50,HCT-116 [34],670 nM
same,GI50,Malme-3M,670 nM
same,GI50,DU-145,670 nM
same,GI50,CAKI-1,670 nM
same,GI50,MCF7,280 nM
same,GI50,NCI-H226,280 nM
same,Activity,HCT-116 [35],8%
same,GI50,OVCAR-8,280 nM
CC(=O)O[C@H]1C(=O)[C@@]2(C)[C@H]([C@H](OC(=O)c3ccccc3)[C@]3(O)C[C@H](OC(=O)[C@H](O)[C@@H](NC(=O)c4ccccc4)c4ccccc4)C(C)=C1C3(C)C)[C@]1(OC(C)=O)CO[C@@H]1C[C@@H]2O,inhibition,A549 [36],inactive
